{"source": "ChEMBL document CHEMBL3865794", "about": "“Novel securinine derivatives as topoisomerase I based antitumor agents” (Eur J Med Chem, 2016)", "key": {"[1]": {"assay": "Growth inhibition of human SH-SY5Y cells after 72 hrs by MTT assay", "assay_type": "functional, cell-based", "details": "Homo sapiens, SH-SY5Y, 72 h", "method_in_brief": "(§1)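 Cells seeded at 5 × 10³ per well and incubated overnight in medium with 10% FBS. Medium then replaced with fresh medium containing compound at […] for 72 h. MTT (5 mg/mL stock, 20 µL per well) added for 4 h at 37 °C, formazan dissolved in DMSO, absorbance read at 570 nm. Each dose run in parallel triplicate. IC50 taken from mean absorbance versus concentration curves.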"}, "[2]": {"assay": "Growth inhibition of human L02 cells after 72 hrs by MTT assay", "assay_type": "cell-based", "details": "L02, 72 h", "method_in_brief": "as §1"}, "A549": {"tested_on": "A549", "assay": "Selectivity index, ratio of IC50 for human L02 cells to IC50 for human A549 cells", "assay_type": "functional"}, "[3]": {"assay": "Growth inhibition of human HepG2 cells after 72 hrs by MTT assay", "assay_type": "functional, cell-based", "details": "Homo sapiens, HepG2, 72 h", "method_in_brief": "as §1"}, "[4]": {"assay": "Growth inhibition of human HeLa cells after 72 hrs by MTT assay", "assay_type": "functional, cell-based", "details": "Homo sapiens, HeLa, 72 h", "method_in_brief": "as §1"}, "[5]": {"assay": "Growth inhibition of human A549 cells after 72 hrs by MTT assay", "assay_type": "functional, cell-based", "details": "Homo sapiens, A549, 72 h", "method_in_brief": "as §1"}, "[6]": {"target": "T1, DNA topoisomerase 1 (Homo sapiens) (UniProt P11387)", "T1 sequence (whole entry)": "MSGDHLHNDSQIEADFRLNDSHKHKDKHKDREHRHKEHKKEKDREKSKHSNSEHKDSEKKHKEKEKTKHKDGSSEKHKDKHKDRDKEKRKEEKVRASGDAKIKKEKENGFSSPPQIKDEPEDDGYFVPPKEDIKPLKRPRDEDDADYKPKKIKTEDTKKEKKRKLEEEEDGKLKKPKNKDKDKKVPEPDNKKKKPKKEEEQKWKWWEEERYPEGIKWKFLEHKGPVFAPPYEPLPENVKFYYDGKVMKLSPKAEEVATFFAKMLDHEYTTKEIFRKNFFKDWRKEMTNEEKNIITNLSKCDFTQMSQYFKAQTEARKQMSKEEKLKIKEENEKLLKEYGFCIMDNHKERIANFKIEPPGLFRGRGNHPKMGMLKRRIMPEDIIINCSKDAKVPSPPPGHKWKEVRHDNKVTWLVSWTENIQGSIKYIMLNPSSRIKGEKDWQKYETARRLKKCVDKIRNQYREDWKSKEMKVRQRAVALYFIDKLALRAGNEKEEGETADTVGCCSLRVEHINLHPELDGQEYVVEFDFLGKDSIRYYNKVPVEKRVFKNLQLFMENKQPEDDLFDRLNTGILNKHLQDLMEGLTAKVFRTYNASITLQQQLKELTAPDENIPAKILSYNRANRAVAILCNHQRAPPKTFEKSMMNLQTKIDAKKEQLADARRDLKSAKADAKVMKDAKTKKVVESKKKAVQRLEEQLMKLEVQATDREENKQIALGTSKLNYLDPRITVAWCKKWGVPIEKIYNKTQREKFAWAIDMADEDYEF", "assay": "Inhibition of DNA topoisomerase 1 (unknown origin) assessed as reduction in relaxation of supercoiled pBR322 plasmid DNA at 100 uM incubated for 30 mins by agarose gel electrophoresis relative to control", "method_in_brief": "(§2)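 Supercoiled pBR322 DNA incubated with Topo I in the presence or absence of compound for 30 min at 37 °C. Reaction stopped with dye solution of bromophenol blue, xylene cyanol and glycerol. Products run on 1% agarose in 1× TAE for 40 min, then EB-stained and UV-imaged. Inhibition rate derived from gel gray-scale analysis relative to control. Camptothecin served as positive control.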"}, "[7]": {"target": "T1, DNA topoisomerase 1 (Homo sapiens)", "assay": "Inhibition of DNA topoisomerase 1 (unknown origin) assessed as reduction in relaxation of supercoiled pBR322 plasmid DNA incubated for 30 mins by agarose gel electrophoresis", "method_in_brief": "as §2"}, "[8]": {"assay": "Antiproliferative activity against human SW480 cells after 48 hrs by MTT assay", "assay_type": "functional, cell-based", "details": "SW480, 48 h"}, "Bos taurus [9]": {"species": "Bos taurus", "assay": "Inhibition of calf thymus DNA topoisomerase 1-mediated DNA cleavage assessed as drug-enzyme-DNA covalent ternary complex formation by measuring increase in linear band using negatively supercoiled pBR322 plasmid DNA as substrate at 25 to 50 uM after 30 mins by agarose gel electrophoresis", "method_in_brief": "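Calf thymus Topo I (30 units) and negatively supercoiled pBR322 in Topo I buffer (pH 7.5), 30 min at 37 °C. Test compounds at 25–200, camptothecin at […]. Trapped with 1% SDS, then proteinase K 0.8 mg/mL, 10 min at 50 °C. 1% agarose/TAE run 30 min at 60 V, ethidium bromide stain, second 30-min electrophoresis. Scored as supercoiled-to-nicked/linear conversion under UV.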"}, "Bos taurus [10]": {"species": "Bos taurus", "assay": "Inhibition of calf thymus DNA topoisomerase 1 assessed as DNA-insertion by measuring reduction in conversion of negatively supercoiled pBR322 plasmid DNA to relaxed DNA at 25 uM preincubated followed by substrate addition measured after 30 mins by ethidium bromide staining based agarose gel electrophoresis", "method_in_brief": "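Calf thymus Topo I (20 units) and negatively supercoiled pBR322 DNA with test compound or ethidium bromide in Topo I buffer (50 mM Tris-HCl pH 7.5, 10 mM MgCl2, 50 mM KCl, 0.1 mM EDTA, 0.5 mM DTT, BSA), 30 min at 37 °C. 1% agarose gel in 1× TAE, 40 min. Ethidium bromide stain 30 min, UV imaging.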"}, "[11]": {"target": "T1, DNA topoisomerase 1 (Homo sapiens)", "assay": "Inhibition of DNA topoisomerase 1 (unknown origin) assessed as reduction in topoisomerase 1-DNA complex formation preincubated for 20 mins followed by supercoiled pBR322 plasmid DNA addition measured after 3 mins by electrophoretic mobility shift assay"}}, "note": "Active and inactive are the calls of the source. No cut-off for these calls is given here.", "data": [{"compound": "O=C1O[C@@]23C[C@@H](C=CC2=C1C(O)c1ccc(C(F)(F)F)cc1)N1CCCC[C@@H]13", "note": "(stereo in doubt; 4a-6)", "values": [{"measurement": "IC50", "setting": "[1]", "result": 8.57, "unit": "µM"}, {"measurement": "IC50", "setting": "[2]", "result": 18.2, "unit": "µM"}, {"measurement": "Ratio IC50", "setting": "A549", "result": "6.26 - 7.56"}, {"measurement": "IC50", "setting": "[3]", "result": 2.42, "unit": "µM"}, {"measurement": "IC50", "setting": "[4]", "result": 8.99, "unit": "µM"}, {"measurement": "IC50", "setting": "[5]", "result": 2.91, "unit": "µM"}]}, {"compound": "O=C1O[C@@]23C[C@@H](C=CC2=C1C(O)c1ccc([N+](=O)[O-])cc1)N1CCCC[C@@H]13", "note": "(stereo partly specified)", "values": [{"measurement": "IC50", "setting": "[1]", "result": 8.5, "unit": "µM"}, {"measurement": "IC50", "setting": "[2]", "result": 16.7, "unit": "µM"}, {"measurement": "Ratio IC50", "setting": "A549", "result": "6.26 - 7.56"}, {"measurement": "IC50", "setting": "[3]", "result": 4.13, "unit": "µM"}, {"measurement": "inhibition", "setting": "[6]", "result": 56.7, "unit": "%"}, {"measurement": "IC50", "setting": "[4]", "result": 8.26, "unit": "µM"}, {"measurement": "inhibition", "setting": "[7]", "result": "Dose-dependent effect"}, {"measurement": "IC50", "setting": "[5]", "result": 2.21, "unit": "µM"}]}, {"compound": "O=C1C=C2C=C[C@@H]3C[C@@]2(O1)[C@H]1CCCCN31", "note": "[SECURININE]", "values": [{"measurement": "IC50", "setting": "[1]", "result": 78.9, "unit": "µM"}, {"measurement": "IC50", "setting": "[8]", "result": 25.9, "unit": "µM"}, {"measurement": "IC50", "setting": "[3]", "result": 36.9, "unit": "µM"}, {"measurement": "inhibition", "setting": "[6]", "result": 23.9, "unit": "%"}, {"measurement": "IC50", "setting": "[4]", "result": 50.2, "unit": "µM"}, {"measurement": "IC50", "setting": "[5]", "result": 23.6, "unit": "µM"}]}, {"compound": "CC[C@@]1(O)C(=O)OCc2c1cc1n(c2=O)Cc2cc3ccccc3nc2-1", "note": "[CAMPTOTHECIN]", "values": [{"measurement": "IC50", "setting": "[1]", "result": "> 100", "unit": "µM"}, {"measurement": "inhibition", "setting": "Bos taurus [9]", "result": "Active"}, {"measurement": "IC50", "setting": "[3]", "result": 29.8, "unit": "µM"}, {"measurement": "IC50", "setting": "[4]", "result": 59.1, "unit": "µM"}, {"measurement": "IC50", "setting": "[5]", "result": 0.12, "unit": "µM"}]}, {"compound": "CC[n+]1c(-c2ccccc2)c2cc(N)ccc2c2ccc(N)cc21", "values": [{"measurement": "inhibition", "setting": "Bos taurus [10]", "result": "Active"}]}, {"compound": "O=C1O[C@@]23C[C@@H](C=CC2=C1[C@@H](O)c1ccc([N+](=O)[O-])cc1)N1CCCC[C@@H]13", "values": [{"measurement": "IC50", "setting": "[1]", "result": 8.52, "unit": "µM"}, {"measurement": "IC50", "setting": "[3]", "result": 4.01, "unit": "µM"}, {"measurement": "IC50", "setting": "[4]", "result": 7.99, "unit": "µM"}, {"measurement": "IC50", "setting": "[5]", "result": 1.98, "unit": "µM"}, {"measurement": "inhibition", "setting": "[11]", "result": "Dose-dependent effect"}]}]}
